Results reported in ChEMBL document CHEMBL1149648, “Norcantharimides, synthesis and anticancer activity: Synthesis of new norcantharidin analogues and their anticancer evaluation” (2007).

How the values were obtained:
Format in all cases: functional
[1] = test system: SW480; assay: Cytotoxicity against human SW480 cells at 100 uM after 72 hrs by MTT assay; settings: SW480, 72 h
Method in brief: (§1)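 Log-phase cells in DMEM with 10% FBS (37 °C, 5% CO2) were plated in duplicate at 2500–4000 cells/well. Agent was added 24 h later at a fixed final concentration of 100 µM and left for 72 h continuous exposure. Read-out was MTT absorbance at 540 nm, expressed as percent growth inhibition, where 100% means total growth inhibition.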

[2] = test system: DU-145; assay: Cytotoxicity against human DU145 cells at 100 uM after 72 hrs by MTT assay; settings: DU-145, 72 h; method in brief: as §1
[3] = Cytotoxicity against human SJG2 cells at 100 uM after 72 hrs by MTT assay; settings: SJ-G2, 72 h; method in brief: as §1
[4] = test system: NCI-H460; assay: Cytotoxicity against human H460 cells at 100 uM after 72 hrs by MTT assay; settings: NCI-H460, 72 h; method in brief: as §1
[5] = test system: A-431; assay: Cytotoxicity against human A431 cells at 100 uM after 72 hrs by MTT assay; settings: A-431, 72 h; method in brief: as §1
[6] = test system: HT-29; assay: Cytotoxicity against human HT29 cells at 100 uM after 72 hrs by MTT assay; settings: HT-29, 72 h; method in brief: as §1
[7] = test system: A2780; assay: Cytotoxicity against human A2780 cells at 100 uM after 72 hrs by MTT assay; settings: A2780, 72 h; method in brief: as §1
[8] = Cytotoxicity against human BE2C cells at 100 uM after 72 hrs by MTT assay; settings: BE(2)-C; method in brief: as §1
[9] = test system: MCF7; assay: Cytotoxicity against human MCF7 cells at 100 uM after 72 hrs by MTT assay; settings: MCF7, 72 h; method in brief: as §1
[10] = test system: SW480; assay: Cytotoxicity against human SW480 cells after 72 hrs by MTT assay; settings: SW480, 72 h
Method in brief: (§2)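 Cells were grown in DMEM with 10% FBS, bicarbonate, penicillin/streptomycin and 4 mM glutamine at 37 °C under 5% CO2. Log-phase cells were plated in duplicate at 2500–4000 cells/well. After 24 h, medium with or without agent was added (stocks in DMSO or water). Growth inhibition was read by MTT at 540 nm after 72 h continuous exposure. Values are means (SEM) of 3–6 experiments.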

[11] = Cytotoxicity against human SJG2 cells after 72 hrs by MTT assay; settings: SJ-G2, 72 h; method in brief: as §2
[12] = test system: NCI-H460; assay: Cytotoxicity against human H460 cells after 72 hrs by MTT assay; settings: NCI-H460, 72 h; method in brief: as §2
[13] = test system: DU-145; assay: Cytotoxicity against human DU145 cells after 72 hrs by MTT assay; settings: DU-145, 72 h; method in brief: as §2
[14] = test system: A2780; assay: Cytotoxicity against human A2780 cells after 72 hrs by MTT assay; settings: A2780, 72 h; method in brief: as §2
[15] = test system: MCF7; assay: Cytotoxicity against human MCF7 cells after 72 hrs by MTT assay; settings: MCF7, 72 h; method in brief: as §2
[16] = test system: HT-29; assay: Cytotoxicity against human HT29 cells after 72 hrs by MTT assay; settings: HT-29, 72 h; method in brief: as §2
[17] = test system: A-431; assay: Cytotoxicity against human A431 cells after 72 hrs by MTT assay; settings: A-431, 72 h; method in brief: as §2
[18] = Cytotoxicity against human BE2C cells after 72 hrs by MTT assay; settings: BE(2)-C
Method in brief: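 Cells cultured in DMEM with 10% FBS, bicarbonate, penicillin, streptomycin and 4 mM glutamine at 37 °C, 5% CO2. Log-phase cells plated in duplicate at 2500–4000/well; test agent (DMSO stock) added 24 h later. After 72 h continuous exposure, MTT read at 540 nm; means of 3–6 experiments.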

SMILES | inhibition at 100 µM [1] [%] | inhibition at 100 µM [2] [%] | inhibition at 100 µM [3] [%] | inhibition at 100 µM [4] [%] | inhibition at 100 µM [5] [%] | inhibition at 100 µM [6] [%] | inhibition at 100 µM [7] [%] | inhibition at 100 µM [8] [%] | inhibition at 100 µM [9] [%] | GI50 [10] [µM] | GI50 [11] [µM] | GI50 [12] [µM] | GI50 [13] [µM] | GI50 [14] [µM] | GI50 [15] [µM] | GI50 [16] [µM] | GI50 [17] [µM] | GI50 [18] [µM]
CCCCCCCCN1C(=O)[C@@H]2[C@H](C1=O)[C@@H]1CC[C@H]2O1 | 65 | 44 | 54 | < 10 | 61 | 70 | 50 | 68 | 88 |  |  |  |  |  |  |  |  | 
CCCCCCCCCCCCN1C(=O)[C@@H]2[C@H](C1=O)[C@@H]1CC[C@H]2O1 | 55 | 66 | 58 | 53 | 35 | 25 | 40 | 40 | 52 |  |  |  |  |  |  |  |  | 
CCCN1C(=O)[C@@H]2[C@H](C1=O)[C@@H]1CC[C@H]2O1 | 45 | < 10 | < 10 | < 10 | < 10 | 16 | < 10 | < 10 | < 10 |  |  |  |  |  |  |  |  | 
CCC(C)N1C(=O)[C@@H]2[C@H](C1=O)[C@@H]1CC[C@H]2O1 (stereo partly drawn) | < 10 | < 10 | < 10 | < 10 | < 10 | < 10 | < 10 | < 10 | < 10 |  |  |  |  |  |  |  |  | 
CCCCCCN1C(=O)[C@@H]2[C@H](C1=O)[C@@H]1CC[C@H]2O1 | < 10 | < 10 | < 10 | < 10 | < 10 | < 10 | < 10 | < 10 | < 10 |  |  |  |  |  |  |  |  | 
C=CCCN1C(=O)[C@@H]2[C@H](C1=O)[C@@H]1CC[C@H]2O1 | < 10 | < 10 | < 10 | < 10 | < 10 | < 10 | < 10 | < 10 | < 10 |  |  |  |  |  |  |  |  | 
O=C1[C@@H]2[C@H](C(=O)N1CC(O)CO)[C@@H]1CC[C@H]2O1 (stereo partly drawn) | 69 | 67 | 27 | 32 | 60 | 39 | > 100 | 73 | > 100 | 62 | > 100 | > 100 | > 100 | 59 | 46 | > 100 | > 100 | 
COC(CO)CN1C(=O)[C@@H]2[C@H](C1=O)[C@@H]1CC[C@H]2O1 (stereo partly drawn) | < 10 | < 10 | < 10 | < 10 | < 10 | 12 | < 10 | < 10 | 33 |  |  |  |  |  |  |  |  | 
CCCCN1C(=O)[C@@H]2[C@H](C1=O)[C@@H]1CC[C@H]2O1 | < 10 | < 10 | < 10 | < 10 | < 10 | < 10 | < 10 | < 10 | < 10 |  |  |  |  |  |  |  |  | 
CCCCCCCCCCN1C(=O)[C@@H]2[C@H](C1=O)[C@@H]1CC[C@H]2O1 | 59 | 83 | 72 | > 100 | 52 | 20 | 44 | 39 | 44 |  |  |  |  |  |  |  |  | 
O=C1[C@@H]2[C@H](C(=O)N1C1CCCCC1)[C@@H]1CC[C@H]2O1 | < 10 | < 10 | < 10 | < 10 | < 10 | < 10 | < 10 | < 10 | < 10 |  |  |  |  |  |  |  |  | 
O=C1[C@@H]2[C@H](C(=O)N1CC1CO1)[C@@H]1CC[C@H]2O1 (stereo partly drawn) | 30 | 22 | 25 | 17 | 40 | 25 | 40 | 20 | 10 |  |  |  |  |  |  |  |  | 
C=CCN1C(=O)[C@@H]2[C@H](C1=O)[C@@H]1CC[C@H]2O1 | 50 | 15 | 2 | 20 | 32 | 19 | 67 | 62 | 96 |  |  |  |  |  | 80 |  |  | 
CCCCCCCCCCCCCCCCCCN1C(=O)[C@@H]2[C@H](C1=O)[C@@H]1CC[C@H]2O1 | < 10 | < 10 | < 10 | < 10 | < 10 | < 10 | < 10 | < 10 | < 10 |  |  |  |  |  |  |  |  | 
C[C@@]12C(=O)OC(=O)[C@]1(C)[C@H]1CC[C@@H]2O1 [CANTHARIDIN] |  |  |  |  |  |  |  |  |  | 4.5 | 1.7 | 3.3 | 2.1 | 4.4 | 7.5 | 3.2 | 2.9 | 3.7
O=C1OC(=O)C2C3CCC(O3)C12 (stereo not drawn) [DEMETHYL-CANTHARIDIN] |  |  |  |  |  |  |  |  |  | 44 | 23 | 45 | 28 | 38 | 68 | 57 | 31 | 43
